A selection: hits, their analogues and other compounds. The true share with any hit is near 2.1%.
PGC1a acetyl inh – PGC1a acetylation modulation, inhibitor mode | inhibition, % at 15.6 µM | U2OS PGC1a acetylation, AlphaScreen anti-acetyl-lysine; with virally co-expressed GCN5 acetyltransferase | actives 0.17% (n = 350,000);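 active means every replicate shows inhibition of at least 40%; inconclusive means mean inhibition at least 40% but some replicate below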;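 further: 0% = neutral control wells and 100% = positive control wells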
INS-1E GSIS act – primary screen for activators of insulin secretion dependent on glucose, INS-1E cells, GLuc reporter luminescence | INS-1E GLuc reporter insulin secretion, 2-3 h | activation, % at 16.6 µM | actives 0.61% (n = 370,000) | AID 743287;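 active means lowest replicate activation of at least 40%, so every replicate reaches that level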;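 further: 0% = median of neutral control wells and 100% = median of IBMX positive control wells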
Xi reactivation – X-chromosome reactivation activator; activation, % at 7.58 µM; actives 0.055% (n = 360,000); XiGFP mouse fibroblasts, % GFP-positive cells imaging, 3 d; cells co-treated with 5-aza-dC sensitizer; scaled so ellipticine positive control = 100%; AID 743238;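 active means mean normalized replicate activation at least 10% and every replicate at or above 10%; inconclusive means only one of the two criteria met; inactive means mean below 10% and not all replicates reach 10%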;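 further: 0% = median of on-plate neutral control wells and 100% = ellipticine 6 µM median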
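System: XiGFP fibroblasts, SV40-immortalized. Medium: DMEM plus 5-aza-dC sensitizer. Doses: single point. Timing: 3 d treatment, 15 min room-temperature fixation. Control set: ellipticine 6 µM.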
PAX8 inh HTS – PAX8 transcriptional activity inhibition; RMG-I TPO-luciferase reporter, SteadyGlo, 24 h; inhibition, % at 12.6 µM; actives 1.2% (n = 360,000); AID 652154;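 active means mean replicate inhibition at least 60% with every replicate also reaching 60%; inconclusive means only one of the two criteria is met; inactive means mean below 60% and not all replicates reaching 60%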;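 further: luciferase light reporting Pax8 driven TPO promoter activity; plate controls were median of neutral control wells for no effect and mitoxantrone controls for full effect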
EWS-Fli block – inhibitors of EWS/Fli oncoprotein transcriptional activity. A673 NR0B1-luciferase reporter, viability-normalised. inhibition, % at 12.6 µM. actives 0.67% (n = 350,000);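 active means mean inhibition of at least 50% after viability correction, with every replicate also passing that limit; inconclusive means mean reaches 50% but only one of two replicates passes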;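 further: firefly luciferase signal divided by Alamar Blue viability fluorescence both relative to DMSO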
AF4-AF9 inh – MLL-AF4/AF9 protein interaction inhibition; P42568; AlphaScreen, biotin-AF4 peptide binding to FLAG-AF9; inhibition, % at 10 µM; actives 0.47% (n = 350,000); AID 651704;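 active means every replicate reaching a set inhibition limit, whatever the replicate mean, cut at about 25% in these data; inconclusive means mean inhibition reaches that limit but some replicates miss it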;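 further: 0% = plate neutral control median and 100% = total signal loss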
Target sequence (P42568 whole entry, looked up): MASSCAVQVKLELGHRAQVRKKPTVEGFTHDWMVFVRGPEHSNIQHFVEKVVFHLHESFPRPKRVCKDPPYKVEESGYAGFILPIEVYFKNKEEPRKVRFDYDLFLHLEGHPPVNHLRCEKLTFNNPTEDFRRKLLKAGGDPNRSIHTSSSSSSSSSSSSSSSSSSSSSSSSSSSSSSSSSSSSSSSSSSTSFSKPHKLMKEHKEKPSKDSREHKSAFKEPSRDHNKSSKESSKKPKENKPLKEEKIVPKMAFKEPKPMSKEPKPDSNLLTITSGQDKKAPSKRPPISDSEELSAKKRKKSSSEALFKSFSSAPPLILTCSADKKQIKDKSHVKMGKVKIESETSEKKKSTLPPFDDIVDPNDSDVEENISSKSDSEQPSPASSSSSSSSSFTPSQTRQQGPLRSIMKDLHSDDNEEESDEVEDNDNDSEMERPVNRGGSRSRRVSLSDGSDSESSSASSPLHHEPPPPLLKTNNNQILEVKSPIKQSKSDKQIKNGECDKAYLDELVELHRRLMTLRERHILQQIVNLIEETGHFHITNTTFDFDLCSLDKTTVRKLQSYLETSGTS
The depositor's hits bear a star; ? = inconclusive; . = not tested or not shown.

SMILES	PGC1a acetyl inh	INS-1E GSIS act	Xi reactivation	PAX8 inh HTS	EWS-Fli block	AF4-AF9 inh
Cc1cccc(CN(C)C[C@@H]2Oc3ncc(C#Cc4ccccc4)cc3C(=O)N([C@H](C)CO)C[C@@H]2C)c1	5	-10	15*	.	28	8
CN1C(=O)c2cc(NC(=O)c3ccc(F)c(F)c3)ccc2OC[C@H]2O[C@H](CC(=O)N3CCOCC3)CC[C@H]21	7	1	0	0	1	-2
Clc1ccc(C[n+]2cc(-c3ccccc3)n3c2CCCCC3)c(Cl)c1	.	-43	0	81*	36	-1
CC(=O)Nc1ccc(S(=O)(=O)N2c3ccc(F)cc3CCC2C)cc1 (centres undefined)	-3	-45	0	18	?	7
COc1ccc2c3c([nH]c2c1)[C@@H](CO)N(C(=O)C1CCCC1)CC31CN(Cc2nccs2)C1	.	-5	0	0	13	0
COc1cc(/C=C/c2cc[n+](C)cc2)ccc1OCC(=O)Nc1ccc(Cl)c(Cl)c1	-5	-24	0	110*	-5	?
CCNC(=O)[C@H]1[C@H](CO)[C@H]2Cn3c(cccc3=O)[C@H]2N1CC1CCCCC1	.	1	0	.	2	-6
Cn1c(-c2ccccc2F)cc2onc(-c3ccccc3)c2c1=O	.	-4	0	-89	-103	-6
COc1ccc(OC)c(NC(=O)Nc2nc(C(N)c3ccccc3Cl)cs2)c1 (centres undefined)	-20	-11	0	10	14	26*
COc1ccc(NC2=C(NC(C)=O)C(=O)c3ccccc3C2=O)cc1	4	.	0	-1	2	10
O=C1OCC2=C1C(c1ccc(F)cc1)c1cc3c(cc1N2)OCCO3 (centres undefined)	19	3	0	85*	46	-3
COc1ccc(C(NC(C)=O)c2cc(Cl)c3cccnc3c2O)cc1 (centres undefined)	-3	5	0	44	9	-5
C/C=C/c1ccc([C@@H]2[C@@H](CO)N(C(C)=O)C23CN(C(=O)c2ccncc2)C3)cc1	9	-6	0	5	1	-1
NC(=O)[C@@H]1CCCCNc2c(F)cc([N+](=O)[O-])cc2C(=O)N[C@@H](CCCN=C(N)N)C(=O)NCC(=O)N1	-3	18	0	14	-1	20
COc1cccc(-c2cc(C(=O)Nc3cc(C)on3)no2)c1	.	73*	.	.	.	.
COc1ccc(NC(=O)N(C)C[C@H]2OCCCC[C@H](C)Oc3ccc(NS(C)(=O)=O)cc3C(=O)N([C@@H](C)CO)C[C@@H]2C)cc1	-9	5	0	0	-6	-4
C[C@H]1CN([C@@H](C)CO)C(=O)Cc2cc(NC(=O)c3ccncc3)ccc2O[C@H]1CN(C)Cc1ccc(-c2ccccc2)cc1	-8	-27	-1	69*	-14	11
CN(C)CCCN(C(=O)COc1ccc(Cl)cc1)c1nc2cc3c(cc2s1)OCO3	13	-18	0	7	61*	4
COc1ccc2c3c(n(C)c2c1)[C@@H](CO)NCC31CN(Cc2ccc(Cl)cc2)C1	-2	2	0	.	9	45*
C[C@@H]1CN([C@H](C)CO)C(=O)c2cc(-c3ccc(F)cc3)cnc2O[C@@H]1CN(C)C(=O)Nc1ccc(F)cc1	-2	-18	1	.	-11	.
Clc1ccc(-c2ccnc(Oc3cc(Cl)ccc3Cl)n2)cc1	-13	85*	.	.	.	.
C[C@H](CO)N1C[C@H](C)[C@H](CN(C)Cc2ccncc2)Oc2cc(C3=CCCCC3)ccc2S1(=O)=O	-11	-7	-1	.	1	11
C[C@H]1CCCCO[C@@H](CN(C)S(=O)(=O)c2ccc(Cl)cc2)[C@@H](C)CN([C@@H](C)CO)C(=O)c2cc(NS(=O)(=O)c3ccc(F)cc3)ccc2O1	3	7	0	63*	7	-7
Cc1ccc(S(=O)(=O)Nc2ccc3c(c2)C(=O)N([C@H](C)CO)C[C@@H](C)[C@@H](CN(C)Cc2ccc(C(F)(F)F)cc2)OCCCC[C@@H](C)O3)cc1	-15	-2	0	87*	32	2
COc1ccc(C(=O)OCC(=O)Nc2sccc2C(N)=O)cc1OC	3	32	0	-10	-18	-2
SMILES	PGC1a acetyl inh	INS-1E GSIS act	Xi reactivation	PAX8 inh HTS	EWS-Fli block	AF4-AF9 inh
C[C@H](CO)N1C[C@H](C)[C@H](CN(C)Cc2ccc(Cl)c(Cl)c2)OCCCC[C@H](C)Oc2ccc(NS(=O)(=O)c3ccc(F)cc3)cc2C1=O	-4	-12	0	97*	-5	-15
c1cn2cc(-c3ccc(CN4CCOCC4)cc3)ccc2n1	.	55*	0	-39	-10	2
O=[N+]([O-])c1nn(-c2ccccc2)n(O)c1=NCCc1ccccc1	10	3	.	.	.	.
CC(=O)N(C)C[C@@H]1Oc2ccc(NS(C)(=O)=O)cc2CC(=O)N(C)C[C@H]1C	.	-17	0	.	.	.
COc1ccccc1NC(=O)N[C@@H]1CC[C@H](CC(=O)N[C@H](C)c2ccccc2)O[C@H]1CO	3	-8	1	-13	1	-3
COc1ccc(OC)c(N/C(=N/c2nc(C)cc(C)n2)NC(C)=O)c1	-2	14	0	13	-1	27*
Cc1ccccc1NS(=O)(=O)c1ccc(C)c(C(=O)N2CCOCC2)c1	-2	-1	0	8	.	-1
Cc1c(CCOC(=O)C23CC4CC(CC(C)(C4)C2)C3)sc[n+]1CC(=O)c1ccccc1	.	.	0	27	8	14
C[C@@H]1CN([C@H](C)CO)C(=O)c2cc(NC(=O)Nc3ccccc3)ccc2O[C@@H](C)CCCCO[C@H]1CN(C)Cc1ccc(Cl)c(Cl)c1	15	-4	1	104*	9	0
CCC(=O)N1c2ccc(S(=O)(=O)N3CCN(c4ccc([N+](=O)[O-])cc4)CC3)cc2CC1C (centres undefined)	.	1	0	68*	16	3

From PubChem BioAssay
